Data from ChEMBL document CHEMBL1158343, “Synthesis, antimicrobial and antiviral evaluation of substituted imidazole derivatives” (Eur J Med Chem, 2009).
Converted amounts (≈) assume the structure as drawn.

What was measured:
Sindbis virus = assay: Antiviral activity against Sindbis virus infected in african green monkey Vero cells assessed as reduction in virus-induced cytopathogenicity after 3 days; type: functional, organism-based; conditions: 72 h
[1] = Cytotoxicity against african green monkey Vero cells assessed as alteration in cell morphology; type: cell-based; conditions: chlorocebus sabaeus
Method in brief: (§1)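 Uninfected cell cultures tested in parallel with the CPE-reduction antiviral assay; cells grown to confluency, then serial compound dilutions added and incubated at 37 °C (3 days in the parallel antiviral set-up). Read-out is microscopic examination of morphology; value is the minimum cytotoxic concentration, the lowest causing a microscopically detectable alteration of normal cell morphology.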

Human alphaherpesvirus 1 [2] = assay: Antiviral activity against thymidine kinase-deficient acyclovir-resistant HSV1 KOS infected in human HEL cells assessed as reduction in virus-induced cytopathogenicity after 3 days; type: functional, organism-based; conditions: Human alphaherpesvirus 1, KOS, 72 h
[3] = Cytotoxicity against human HeLa cells assessed as alteration in cell morphology; type: cell-based; method in brief: as §1
Human alphaherpesvirus 1 [4] = assay: Antiviral activity against HSV1 KOS infected in human HEL cells assessed as reduction in virus-induced cytopathogenicity after 3 days; type: functional, organism-based; conditions: Human alphaherpesvirus 1, KOS, 72 h
Coxsackievirus B4 [5] = assay: Antiviral activity against Coxsackievirus B4 infected in african green monkey Vero cells assessed as reduction in virus-induced cytopathogenicity after 3 days; type: functional, organism-based; conditions: Enterovirus B, 72 h
[6] = Cytotoxicity against human HEL cells assessed as alteration in cell morphology; type: cell-based; method in brief: as §1
Human alphaherpesvirus 2 = assay: Antiviral activity against HSV2 G infected in human HEL cells assessed as reduction in virus-induced cytopathogenicity after 3 days; type: functional, organism-based; conditions: Human alphaherpesvirus 2, strain G, 72 h
[7] = test system: Mammalian orthoreovirus 1; assay: Antiviral activity against Reovirus 1 infected in african green monkey Vero cells assessed as reduction in virus-induced cytopathogenicity after 3 days; type: functional, organism-based; conditions: Mammalian orthoreovirus 1, Vero, 72 h
Escherichia coli = assay: Antimicrobial activity against Escherichia coli after 24 hrs by tube dilution method; type: functional
Method in brief: (§2)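 Tube dilution in DMSO (stock 100 mg/ml) with serial dilutions; incubation 37 °C for 48 h for C. albicans (other organisms' times truncated in text). MIC read as lowest concentration inhibiting visible growth. Norfloxacin (bacteria) and fluconazole (fungi) as reference drugs.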

Aspergillus niger = assay: Antimicrobial activity against Aspergillus niger after 7 days by tube dilution method; type: functional; conditions: 168 h; method in brief: as §2
Staphylococcus aureus = assay: Antimicrobial activity against Staphylococcus aureus after 24 hrs by tube dilution method; type: functional; method in brief: as §2
Bacillus subtilis = assay: Antimicrobial activity against Bacillus subtilis after 24 hrs by tube dilution method; type: functional; method in brief: as §2
Candida albicans = assay: Antimicrobial activity against Candida albicans after 48 hrs by tube dilution method; type: functional; method in brief: as §2
Coxsackievirus B4 [8] = assay: Antiviral activity against Coxsackievirus B4 infected in human HeLa cells assessed as reduction in virus-induced cytopathogenicity after 3 days; type: functional, organism-based; conditions: Enterovirus B, 72 h
Punta Toro virus = assay: Antiviral activity against Punta Toro virus infected in african green monkey Vero cells assessed as reduction in virus-induced cytopathogenicity after 3 days; type: functional, organism-based; conditions: 72 h
[9] = test system: Vesicular stomatitis virus; assay: Antiviral activity against VSV infected in human HEL cells assessed as reduction in virus-induced cytopathogenicity after 3 days; type: functional, organism-based; conditions: 72 h
Human respirovirus 3 = assay: Antiviral activity against Parainfluenza-3 virus infected in african green monkey Vero cells assessed as reduction in virus-induced cytopathogenicity after 3 days; type: functional, organism-based; conditions: Human respirovirus 3, Vero, 72 h
[10] = test system: Respiratory syncytial virus; assay: Antiviral activity against RSV infected in human HeLa cells assessed as reduction in virus-induced cytopathogenicity after 3 days; type: functional, organism-based; conditions: 72 h
[11] = test system: Vesicular stomatitis virus; assay: Antiviral activity against VSV infected in human HeLa cells assessed as reduction in virus-induced cytopathogenicity after 3 days; type: functional, organism-based; conditions: 72 h

SMILES	EC50 (Human alphaherpesvirus 1 [2])	EC50 (Human alphaherpesvirus 1 [4])	MCC [6]	EC50 (Human alphaherpesvirus 2)	MBC (Escherichia coli)	MIC (Escherichia coli)	MFC (Aspergillus niger)	MIC (Aspergillus niger)	MBC (Staphylococcus aureus)	MIC (Staphylococcus aureus)	MBC (Bacillus subtilis)	MIC (Bacillus subtilis)	MFC (Candida albicans)	MIC (Candida albicans)	EC50 [9]	other results
NC(=O)c1ncn([C@@H]2O[C@H](CO)[C@@H](O)[C@H]2O)n1 [RIBAVIRIN]	> 250 µg/mL	> 250 µg/mL	> 250 µg/mL	> 250 µg/mL												EC50 (Sindbis virus): > 250 µg/mL; MCC [1]: > 250 µg/mL; MCC [3]: > 250 µg/mL; EC50 (Coxsackievirus B4 [5]): > 250 µg/mL; EC50 [7]: > 250 µg/mL
O=[N+]([O-])c1cccc(-c2ncc[nH]2)c1					33 µM (≈ 6.24 µg/mL)	4 µM (≈ 0.757 µg/mL)	264 µM (≈ 49.9 µg/mL)	33 µM (≈ 6.24 µg/mL)	33 µM (≈ 6.24 µg/mL)	4 µM (≈ 0.757 µg/mL)	33 µM (≈ 6.24 µg/mL)	4 µM (≈ 0.757 µg/mL)	264 µM (≈ 49.9 µg/mL)	33 µM (≈ 6.24 µg/mL)		
O=C(O)c1ccccc1-c1nccn1C(=O)c1ccc([N+](=O)[O-])cc1	> 100 µg/mL	> 100 µg/mL	> 100 µg/mL	> 100 µg/mL	18 µM (≈ 6.07 µg/mL)	2 µM (≈ 0.675 µg/mL)	148 µM (≈ 49.9 µg/mL)	9 µM (≈ 3.04 µg/mL)	18 µM (≈ 6.07 µg/mL)	2 µM (≈ 0.675 µg/mL)	18 µM (≈ 6.07 µg/mL)	2 µM (≈ 0.675 µg/mL)	256 µM (≈ 86.3 µg/mL)	18 µM (≈ 6.07 µg/mL)	> 100 µg/mL	EC50 (Sindbis virus): > 100 µg/mL; MCC [1]: > 100 µg/mL; EC50 (Coxsackievirus B4 [8]): > 100 µg/mL; EC50 (Punta Toro virus): > 100 µg/mL; EC50 (Human respirovirus 3): > 100 µg/mL; EC50 [10]: > 100 µg/mL; MCC [3]: > 100 µg/mL; EC50 (Coxsackievirus B4 [5]): > 100 µg/mL; EC50 [7]: > 100 µg/mL; EC50 [11]: > 100 µg/mL
O=C(c1ccc([N+](=O)[O-])cc1)n1ccnc1-c1ccccc1Cl	> 100 µg/mL	> 100 µg/mL	> 100 µg/mL	> 100 µg/mL	19 µM (≈ 6.23 µg/mL)	2 µM (≈ 0.655 µg/mL)	76 µM (≈ 24.9 µg/mL)	9 µM (≈ 2.95 µg/mL)	19 µM (≈ 6.23 µg/mL)	2 µM (≈ 0.655 µg/mL)	19 µM (≈ 6.23 µg/mL)	2 µM (≈ 0.655 µg/mL)	152 µM (≈ 49.8 µg/mL)	38 µM (≈ 12.5 µg/mL)	> 100 µg/mL	EC50 (Sindbis virus): > 100 µg/mL; MCC [1]: > 100 µg/mL; EC50 (Coxsackievirus B4 [8]): > 100 µg/mL; EC50 (Punta Toro virus): > 100 µg/mL; EC50 (Human respirovirus 3): > 100 µg/mL; EC50 [10]: > 100 µg/mL; MCC [3]: > 100 µg/mL; EC50 (Coxsackievirus B4 [5]): > 100 µg/mL; EC50 [7]: > 100 µg/mL; EC50 [11]: > 100 µg/mL
Clc1cccc(-c2ncc[nH]2)c1					561 µM (≈ 100 µg/mL)	702 µM (≈ 125 µg/mL)	280 µM (≈ 50 µg/mL)	35 µM (≈ 6.25 µg/mL)	35 µM (≈ 6.25 µg/mL)	4 µM (≈ 0.714 µg/mL)	140 µM (≈ 25 µg/mL)	17 µM (≈ 3.04 µg/mL)	280 µM (≈ 50 µg/mL)	35 µM (≈ 6.25 µg/mL)		
CCn1cc(C(=O)O)c(=O)c2cc(F)c(N3CCNCC3)cc21 [NORFLOXACIN]					19 µM (≈ 6.07 µg/mL)	2 µM (≈ 0.639 µg/mL)			19 µM (≈ 6.07 µg/mL)	2 µM (≈ 0.639 µg/mL)	19 µM (≈ 6.07 µg/mL)	2 µM (≈ 0.639 µg/mL)				
c1ccc(-c2ncc[nH]2)cc1 [2-PHENYLIMIDAZOLE]					43 µM (≈ 6.2 µg/mL)	5 µM (≈ 0.721 µg/mL)	694 µM (≈ 100 µg/mL)	86 µM (≈ 12.4 µg/mL)	43 µM (≈ 6.2 µg/mL)	5 µM (≈ 0.721 µg/mL)	43 µM (≈ 6.2 µg/mL)	5 µM (≈ 0.721 µg/mL)	347 µM (≈ 50 µg/mL)	43 µM (≈ 6.2 µg/mL)		
COc1ccc(-c2ncc[nH]2)cc1					263 µM (≈ 45.8 µg/mL)	32 µM (≈ 5.57 µg/mL)	526 µM (≈ 91.6 µg/mL)	65 µM (≈ 11.3 µg/mL)	32 µM (≈ 5.57 µg/mL)	4 µM (≈ 0.697 µg/mL)	32 µM (≈ 5.57 µg/mL)	4 µM (≈ 0.697 µg/mL)	526 µM (≈ 91.6 µg/mL)	65 µM (≈ 11.3 µg/mL)		
O=c1[nH]c(=O)n([C@H]2C[C@H](O)[C@@H](CO)O2)cc1/C=C/Br [BRIVUDINE]	96 µg/mL (≈ 288 µM)	0.04 µg/mL (≈ 0.12 µM)	> 250 µg/mL	29 µg/mL (≈ 87.1 µM)											> 250 µg/mL	
Nc1ccn(C[C@@H](CO)OCP(=O)(O)O)c(=O)n1.O.O [CIDOFOVIR]	2 µg/mL		> 250 µg/mL	2 µg/mL											> 250 µg/mL	
Nc1nc2c(ncn2COC(CO)CO)c(=O)[nH]1 [GANCICLOVIR]	1 µg/mL (≈ 3.92 µM)	0.06 µg/mL (≈ 0.235 µM)	> 100 µg/mL	0.06 µg/mL (≈ 0.235 µM)											> 100 µg/mL	
Clc1ccccc1-c1ncc[nH]1					561 µM (≈ 100 µg/mL)	702 µM (≈ 125 µg/mL)	280 µM (≈ 50 µg/mL)	35 µM (≈ 6.25 µg/mL)	561 µM (≈ 100 µg/mL)	35 µM (≈ 6.25 µg/mL)	561 µM (≈ 100 µg/mL)	702 µM (≈ 125 µg/mL)	561 µM (≈ 100 µg/mL)	702 µM (≈ 125 µg/mL)		
